Activity, viability and Drug metabolism data for seven compounds are collected here from ChEMBL document CHEMBL5029154, “Design, Synthesis, and Biological Evaluation of Organic Nitrite (NO2-) Donors as Potential Anticerebral Ischemia Agents” (J Med Chem, 2021).

Active and inactive are the calls of the source. No cut-off for these calls is given here.

Series [1] is described as follows: Neuroprotective activity against in OGD/R-induced rat cortical neuron apoptosis assessed as early apoptotic cells pretreated at 1.8 uM for 24 hrs followed by subjected to OGD for 2 hrs measured after 24 hrs under normoxic condition by PI/FITC-H staining based flow cytometry (reference value: 58.46%). It is filed as functional, Cortical neurone.
Series [2] is described as follows: Neuroprotective activity against in OGD/R-induced rat cortical neuron apoptosis assessed as late apoptotic cells pretreated at 1.8 uM for 24 hrs followed by subjected to OGD for 2 hrs measured after 24 hrs under normoxic condition by PI/FITC-H staining based flow cytometry (reference value: 6.31%). The series is classed as functional, Cortical neurone.
Series [3] relates to Cortical neurone. The experiment in a line: Effect on Nrf2 mRNA transcript level in OGD/R-induced rat primary cortical neuron pretreated at 1.8 uM for 24 hrs followed by subjected to OGD for 2 hrs measured after 24 hrs under normoxic condition by RT-qPCR analysis. It is filed as functional, tissue-based. Summed up: (§1)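 Primary rat cortical neurons were pretreated with 1.8 μM compound for 24 h, given 2 h OGD, then 24 h normoxic culture. Nrf2, HO-1 and NQO1 mRNA were measured by RT-qPCR. Cytoplasmic and nuclear protein (30 μg/lane) were blotted for Nrf2, with lamin A and β-actin as references, and quantified by densitometry as the nuclear:cytoplasmic ratio. Three independent experiments, mean ± SD.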

Series [4] has as its system Cortical neurone. The series is described as follows: Induction of HO-1 mRNA transcript level in OGD/R-induced rat primary cortical neuron pretreated at 1.8 uM for 24 hrs followed by subjected to OGD for 2 hrs measured after 24 hrs under normoxic condition by RT-qPCR analysis. The series is classed as functional, tissue-based. The procedure, abridged:
as §1

In series [5] the test system is Cortical neurone. The series is described as follows: Induction of Nrf2 protein level in OGD/R-induced rat primary cortical neuron pretreated at 1.8 uM for 24 hrs followed by subjected to OGD for 2 hrs measured after 24 hrs under normoxic condition by Western blot analysis. The series is classed as functional, tissue-based. Summed up: as §1
Series [6] is described as follows: Neuroprotective activity against in OGD/R-induced rat cortical neuron apoptosis assessed as necrotic cells pretreated at 1.8 uM for 24 hrs followed by subjected to OGD for 2 hrs measured after 24 hrs under normoxic condition by PI/FITC-H staining based flow cytometry (reference value: 3.68%). It is filed as functional, Cortical neurone.
Series [7] is described as follows: Neuroprotective activity against in OGD/R-induced rat primary cortical neuron apoptosis assessed as viable cells pretreated at 1.8 uM for 24 hrs followed by subjected to OGD for 2 hrs measured after 24 hrs under normoxic condition by PI/FITC-H staining based flow cytometry (reference value: 31.55%). It is filed as functional. The note with it: Cortical neurone, read-out: Activity. Summed up: (§2)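 Cortical neurons were isolated from SD rat cortex by enzymatic digestion, plated on poly-lysine in 10% FBS DMEM, and pretreated 24 h at 1.8 μM in basal medium with 2% B27. OGD was run in glucose/FBS-free DMEM under 1% O₂, followed by 24 h reoxygenation in 10% FBS DMEM. Viability was read by MTT; apoptosis was also assessed. Three independent experiments.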

For series [8], the system named is Cortical neurone. The series is described as follows: Induction of NQO1 mRNA transcript level in OGD/R-induced rat primary cortical neuron pretreated at 1.8 uM for 24 hrs followed by subjected to OGD for 2 hrs measured after 24 hrs under normoxic condition by RT-qPCR analysis. The series is classed as functional, tissue-based. The procedure, abridged:
as §1

Series [9] can be described thus: Drug metabolism assessed as nitric oxide release in presence of bovine plasma at 200 uM measured after 1 hr by Griess reagent based assay. It is filed as ADME, cell-free, Bos taurus. The note with it: cattle.
In series [10] the test system is Cortical neurone. The experiment in a line: Neuroprotective activity against in OGD/R-induced Sprague-Dawley rat cortical neuron injury assessed as cell viability pretreated at 1.8 uM for 24 hrs followed by subjected to OGD for 2 hrs measured after 24 hrs under normoxic condition. It is filed as functional, tissue-based. The procedure, abridged: as §2
In series [11] the test system is Cortical neurone. The experiment in a line: Neuroprotective activity against in OGD/R-induced rat cortical neuron cytotoxicity assessed as decrease in cell viability pretreated at 1.8 uM for 24 hrs followed by subjected to OGD for 2 hrs measured after 24 hrs under normoxic condition by MTT assay. The series is classed as functional, tissue-based. Summed up:
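Primary rat cortical neurons from enzymatically digested cortex, plated on poly-lysine in DMEM/10% FBS for 4 h. Pretreated 24 h in neuron basal medium with 2% B27, then glucose/FBS-free DMEM at 1% O2. Returned to 10% FBS DMEM under normoxia for 24 h. Viability by MTT; three independent experiments, mean SD.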

For another series, the system named is HUVEC. The series is described as follows: Angiogenesis activity in HUVEC cells assessed as increase in tube formation at 1.8 uM measured after 8 hrs by inverted microscopy. It is filed as functional, cell-based. The note with it: Homo sapiens. Summed up:
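Early-passage HUVECs (passages 2–6), grown in DMEM with 10% FBS, glutamine, pyruvate and antibiotics, were seeded at 8 × 10⁴ cells/well on Matrigel. They were exposed to vehicle or compound for 8 h at 37 °C, 5% CO₂. Tubes were counted under an inverted microscope.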

`CC(C)(C)c1cc(O)ccc1O` [E319]: the Activity in series [1] stood at 13.91%; in series [2], 1.4%; in series [6] it was 0.84%. Also, the outcome with Cortical neurone [3] was inactive. The outcome with Cortical neurone [4], in the series on Cortical neurone [5] and in the series with Cortical neurone [8] was Active. Moreover, in series [7], the viability at 1.8 µM is 84%.
`N#C/C(=C\c1ccccc1)C[N+](=O)[O-]`: in series [9], the Drug metabolism entry is on record as “Metabolite_Detected”. For the same compound, the result with Cortical neurone [10] was Active.
Turning to `O=N[O-].[Na+]` [SODIUM NITRITE], the outcome in the series on Cortical neurone [11], in the series on Cortical neurone [3] and in the series with Cortical neurone [5] was inactive. Further, the Activity in [1] is 50.12%; in series [2], 2.47%; in [6] it was 0.51%. Also, the viability at 1.8 µM in series [7] worked out at 46.9%.
With `COC(=O)/C(=C/c1ccccc1)C[N+](=O)[O-]`, the Drug metabolism entry in [9] was “Metabolite_Detected”. Moreover, the result in the series with Cortical neurone [10] was Active.
Turning to `O=C1CCCC=C1C[N+](=O)[O-]`, the Drug metabolism result in series [9] is “Metabolite_Detected”.
As for `C/C(=C\c1ccccc1)C(=O)c1ccccc1`, the outcome in the series with Cortical neurone [5] was Active. The outcome in the series on HUVEC was inactive.
Take `O=[N+]([O-])C/C(=C\c1ccccc1)[N+](=O)[O-]`: in [9], the Drug metabolism result was “Metabolite_Detected”. The result in the series with Cortical neurone [10] was Active.
